Active and inactive are the calls of the source. The rule behind the calls is not given here.
Columns and labels:
U-87 MG [1] = test: Cytotoxicity against human U87MG cells assessed as reduction in cell viability after 48 hrs under normoxia condition by MTT assay; assay type: functional, cell-based, U-87MG ATCC
How it was run: (§1)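 U87MG in DMEM with 10% FBS, 2 mM L-glutamine, penicillin/streptomycin; seeded 10,000 cells/well, 24 h at 37 °C, then exposed to compound at varying concentrations for 48 h at 37 °C either in a CO₂ incubator (normoxia) or a hypoxic chamber. MTT (0.5 mg/mL in PBS) added 2 h, DMSO solubilisation, absorbance 570 nm; IC50 by curve fitting; triplicate biological replicates.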

U-87 MG [2] = test: Selectivity index, ratio of IC50 for cytotoxicity against human U87MG cells under normoxia condition to IC50 for cytotoxicity against human U87MG cells under hypoxia condition incubated for 48 hrs by MTT assay; assay type: functional, U-87MG ATCC
U-87 MG [3] = test: Cytotoxicity against human U87MG cells assessed as reduction in cell viability after 48 hrs under hypoxia condition by MTT assay; assay type: functional, cell-based, U-87MG ATCC; how it was run: as §1
[4] = Induction of calcium influx in STOCK Tg(CalcaEGFP)FG104Gsat/Mmucd) mouse DRG neurons harboring CGRP-GFP assessed as increase in cytoplasmic Ca2+ at 500 nM after 7 secs by Alexa-Flour 647 Isolectin B4 staining based assay relative to control; assay type: functional, DRG neuron
How it was run: (§2)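 Lumbar DRG L1–L6 from CGRP-GFP mice, dissociated with 0.25% trypsin for 20 min and triturated. Cultured ~16–24 h at 37 °C, 5% CO2, in MEM/10% FBS/HEPES/glucose, pH 7.4, then loaded with 4 μM Fura2-AM for 1 h. Ratio 340/380 nm excitation, 510 nm emission, recorded at room temperature during ~1 h pharmacology sequence. IB4 stain afterwards; cells classed by AITC, menthol, capsaicin, kM-RIIIJ, IB4 and CGRP-GFP.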

Cerebral cortex [5] = test: Induction of cell death in mouse brain cortex assessed as increase in cytoplasmic Ca2+ accumulation at 1 uM by Alexa-Flour 647 Isolectin B4 staining based assay; assay type: functional, tissue-based
DRG neuron [6] = test: Induction of cell death in STOCK Tg(CalcaEGFP)FG104Gsat/Mmucd) mouse DRG neurons N15 cells harboring CGRP-GFP at 1 uM 7 secs by Alexa-Flour 647 Isolectin B4 staining based light micrographic method; assay type: functional; how it was run: as §2
[7] = Cytotoxicity against human CH157 cells assessed as reduction in cell viability after 48 hrs by MTT assay; assay type: functional, cell-based
[8] = Induction of calcium influx in STOCK Tg(CalcaEGFP)FG104Gsat/Mmucd) mouse DRG neurons harboring CGRP-GFP assessed as increase in cytoplasmic Ca2+ in at 500 nM after 7 secs by Alexa-Flour 647 Isolectin B4 staining based assay relative to control; assay type: functional, DRG neuron; how it was run: as §2
[9] = Induction of calcium influx in STOCK Tg(CalcaEGFP)FG104Gsat/Mmucd) mouse DRG neurons harboring CGRP-GFP assessed as increase in cytoplasmic Ca2+ at 1 uM after 7 secs by Alexa-Flour 647 Isolectin B4 staining based assay relative to control; assay type: functional, DRG neuron; how it was run: as §2
Cerebral cortex [10] = test: Induction of cell death in mouse brain cortex assessed as increase in cell lysis at 1 uM after 5 secs by Alexa-Flour 647 Isolectin B4 staining based assay; assay type: functional, tissue-based
DRG neuron [11] = test: Irreversible induction of calcium influx in STOCK Tg(CalcaEGFP)FG104Gsat/Mmucd) mouse DRG neurons harboring CGRP-GFP assessed as increase in cytoplasmic Ca2+ pulse at 1 uM after 15 secs by […]; assay type: functional, cell-based; how it was run: as §2
[12] = Toxicity in TuAB zebra fish embryo at 10 to 1000 nM dosed at 6 hpf and measured after 1 day postfertilization by bright field microscopic method; assay type: organism-based, Danio rerio; conditions: zebrafish, in vivo, 24 h, 1 µM
How it was run: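 TuAB zebrafish embryos exposed to compound or DMSO vehicle from 6 hpf to 1 dpf at 28.5 °C, then assessed by bright-field stereomicroscope imaging.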

A549 = test: Cytotoxicity against human A549 cells assessed as reduction in cell viability after 48 hrs by MTT assay; assay type: functional, cell-based; conditions: A549, 48 h
How it was run: (§3)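 Cells seeded at 10,000/well, left 24 h at 37 °C, then exposed to a range of concentrations for 48 h at 37 °C, either in a CO2 incubator (normoxia) or in a hypoxic chamber. MTT (0.5 mg/mL in PBS) was added for 2 h, DMSO was added, and absorbance was read at 570 nm. IC50 was fitted from the curves. Triplicate biological replicates.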

DRG neuron [13] = test: Induction of calcium influx in STOCK Tg(CalcaEGFP)FG104Gsat/Mmucd) mouse DRG neurons harboring CGRP-GFP assessed as increase in cytoplasmic Ca2+ pulse at 10 nM after 15 secs by […]; assay type: functional, cell-based
How it was run: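 DRG neurons from CGRP-GFP mice, Fura2-AM loaded, imaged as 340/380 nm ratio. Compound applied as a 15-second pulse, with concentrations down to ~10 nM tested. Neuron classes assigned by pharmacological markers and IB4/CGRP-GFP.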

Huh-7 = test: Cytotoxicity against human HuH7 cells assessed as reduction in cell viability after 48 hrs by MTT assay; assay type: functional, cell-based; conditions: Huh-7, 48 h; how it was run: as §3
CHO = test: Cytotoxicity against […] assessed as reduction in cell viability after 48 hrs by MTT assay; assay type: cell-based; conditions: Cricetulus griseus; how it was run: as §3

Row | Compound | IC50 (U-87 MG [1]) [µM] | Ratio IC50 (U-87 MG [2]) | IC50 (U-87 MG [3]) [µM] | Activity [4] [%] | Activity (Cerebral cortex [5]) | Activity (DRG neuron [6]) | IC50 [7] [µM] | Activity [8] [%] | Activity [9] [%] | Activity (Cerebral cortex [10]) | Activity (DRG neuron [11]) | Activity [12] | IC50 (A549) [µM] | Activity (DRG neuron [13]) | IC50 (Huh-7) [µM] | IC50 (CHO) [µM]
1 | COc1cccc2c1C(=O)c1c(O)c3c(c(O)c1C2=O)C[C@@](O)(C(=O)CO)C[C@@H]3O[C@H]1C[C@H](N)[C@H](O)[C@H](C)O1 [DOXORUBICIN] | 0.45 | 0.45 | 0.98 |  |  |  |  |  |  |  |  |  |  |  |  | 
2 | C=C1/C=C/C(=O)NCC(=O)N[C@@H](C(C)C)C(=O)O[C@@H]([C@H](C)C[C@@H](C)CCC)[C@H](OC)C(=O)N1 | 0.41 | 3.6 | 0.12 | 8 | Active | Active | 0.098 | 61 | 34 | Active | Active | Non-Toxic | 0.39 | Active | 0.19 | 0.39
3 | Cn1nnc2c(C(N)=O)ncn2c1=O [TEMOZOLOMIDE] | 640 | 0.6 | 1100 |  |  |  |  |  |  |  |  |  |  |  |  | 

Reference: ChEMBL document CHEMBL4610085, “Boholamide A, an APD-Class, Hypoxia-Selective Cyclodepsipeptide” (J Nat Prod, 2020)
